These results are taken from ChEMBL document CHEMBL1145328, “Synthesis, crystal structure, structure-activity relationships, and antiviral activity of a potent SARS coronavirus 3CL protease inhibitor” (J Med Chem, 2006).

The IC50 is the concentration needed to halve the response being measured. In general, Ki refers to a dissociation constant, usually derived from enzyme kinetics or from competition with a known ligand.

Data set [1] relates to MRC5. As to the kind of experiment: Cytotoxicity against MRC5 cells infected with human coronavirus 229E. It is filed as functional, cell-based.
A further data set has as its target Replicase polyprotein 1a (Severe acute respiratory syndrome-related coronavirus, UniProt P0C6U8). Put plainly: Inhibition of SARS coronavirus 3CL protease. In a few lines:
(§1)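 SARS 3CLpro (75 nM) or 229E 3CLpro (75 nM), recombinant, expressed as GST fusion in E. coli BL21(DE3)pLysS and released with factor Xa. Enzyme preincubated with compound 20 min at 25 °C. Reaction in Tris-HCl pH 7.5, NaCl, EDTA, DTT and BSA, 30 min at 25 °C, stopped with TFA. Conversion measured by reverse-phase HPLC peak areas. Ki by Cheng–Prusoff.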

The next data set has as its system Human coronavirus 229E. As to the kind of experiment: Inhibition of human coronavirus 229E 3CL protease. It is filed as functional. The essentials:
as §1

Data set [2] can be described thus: Stability in mouse plasma after 120 mins. Format: ADME. The conditions noted are these: read-out: Stability. The essentials: (§2)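 Human, mouse or rat plasma was prewarmed 5 min at 37 °C. Compound was added from a 100 µM stock in 1% DMSO to give 90% plasma. Samples were shaken at 37 °C for 0, 30 or 120 min, then quenched in acetonitrile with internal standard and centrifuged. Supernatant was diluted and analysed by LC/MS. Result is % of initial remaining.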

A further data set has as its system Vero. Put plainly: Cytotoxicity against VeroE6 cells infected with SARS coronavirus. Format: functional, cell-based. Conditions: Chlorocebus sabaeus.
The test system of data set [3] is MRC5. As to the kind of experiment: Antiviral activity against human coronavirus 229E in MRC5 cells assessed as reduction in viral load at 2.5 uM. Format: functional. The essentials:
(§3)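 HCoV 229E (ATCC VR-740) stocks were grown in MRC-5 cells. MRC-5 cells were preabsorbed with 40 pfu/well virus for 1 h, then unabsorbed virus was removed and serially diluted compound added. Supernatants were harvested and TCID50 titred on fresh MRC-5 cells. Titre is given as log TCID50/mL.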

Data set [4] concerns SARS-CoV. Put plainly: Antiviral activity against SARS coronavirus in VeroE6 cells assessed as reduction in viral load at 0.625 uM. It is filed as functional, Severe acute respiratory syndrome-related coronavirus.
In data set [5] the test system is SARS-CoV. Put plainly: Antiviral activity against SARS coronavirus in VeroE6 cells assessed as reduction in viral load at 5 uM. Format: functional, Severe acute respiratory syndrome-related coronavirus.
Data set [6] has as its system SARS-CoV. Put plainly: Antiviral activity against SARS coronavirus in VeroE6 cells assessed as reduction in viral load. It is filed as functional, Severe acute respiratory syndrome-related coronavirus.
The nature of data set [7]: Stability in mouse plasma after 30 mins. It is filed as ADME. The conditions noted are these: read-out: Stability. The essentials: as §2
The next data set is filed under the species Mus musculus. Put plainly: Stability in mouse plasma. Format: ADME. The essentials: as §2
Data set [8] deals with SARS-CoV. Put plainly: Antiviral activity against SARS coronavirus in VeroE6 cells assessed as reduction in viral load at 1.25 uM. Format: functional, Severe acute respiratory syndrome-related coronavirus.
A short description of data set [9]: Stability in rat plasma after 30 mins. It is filed as ADME, cell-free. The conditions noted are these: read-out: Stability. In a few lines: as §2
In data set [10] the test system is MRC5. As to the kind of experiment: Antiviral activity against human coronavirus 229E in MRC5 cells assessed as reduction in viral load at 1.25 uM. Format: functional. The essentials: as §3
Data set [11] deals with MRC5. Put plainly: Antiviral activity against human coronavirus 229E in MRC5 cells assessed as reduction in viral load. Format: functional. The essentials: as §3
A short description of data set [12]: Stability in human plasma after 30 mins. Format: ADME, cell-free. The conditions noted are these: read-out: Stability. The essentials:
as §2

Data set [13] concerns SARS-CoV. Put plainly: Antiviral activity against SARS coronavirus in VeroE6 cells assessed as reduction in viral load at 10 uM. Format: functional, Severe acute respiratory syndrome-related coronavirus.
Data set [14] deals with MRC5. Put plainly: Antiviral activity against human coronavirus 229E in MRC5 cells assessed as reduction in viral load at 0.625 uM. Format: functional. The essentials:
as §3

The test system of data set [15] is MRC5. Put plainly: Antiviral activity against human coronavirus 229E in MRC5 cells assessed as reduction in viral load at 5 uM. Format: functional. The essentials: as §3
Data set [16] is described as follows: Stability in rat plasma after 120 mins. Conditions: read-out: Stability. Format: ADME, cell-free. In a few lines:
as §2

The nature of data set [17]: Stability in human plasma after 120 mins. Format: ADME, cell-free. Conditions: read-out: Stability. In a few lines:
as §2

The test system of data set [18] is Plasma. Put plainly: Stability in human plasma. It is filed as ADME, cell-free. The essentials:
as §2

In data set [19] the test system is MRC5. Put plainly: Protection of MRC5 cells infected with human coronavirus 229E at 1 uM. Format: functional, cell-based. In a few lines:
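MRC-5 cells at 90% confluence were infected for 1 h with 10-fold serial dilutions of HCoV 229E stock. Unabsorbed virus was removed and cells overlaid with 0.3% agarose. Compound was present in the medium for 4 days. Cells were then fixed with 10% formalin and stained with 0.5% crystal violet to see plaques.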

The subject of data set [20] is SARS-CoV. As to the kind of experiment: Antiviral activity against SARS coronavirus in VeroE6 cells assessed as reduction in viral load at 2.5 uM. Format: functional, Severe acute respiratory syndrome-related coronavirus.
The subject of data set [21] is Plasma. Put plainly: Stability in rat plasma. Format: ADME, cell-free. In a few lines:
as §2

Active and inactive are the calls of the source. The calls are words filed in the database; no cut-off is given here. Some results are limits rather than exact numbers.

On to `CCOC(=O)/C=C/[C@H](C[C@@H]1CCNC1=O)NC(=O)[C@H](Cc1ccc(F)cc1)NC(=O)[C@@H](NC(=O)c1cc(C)on1)C(C)C`, for which the IC50 in the data set on MRC5 [1] was over 20000 nM. For the same compound, the Ki at Replicase polyprotein 1a and in the data set with Human coronavirus 229E was over 10000 nM in each case.

As for `CCOC(=O)/C=C/[C@H](C[C@@H]1CCNC1=O)NC(=O)[C@H](CC(C)C)NC(=O)[C@@H](NC(=O)OCc1ccccc1)C(C)C`, half-maximal inhibition in the data set on MRC5 [1] (IC50) required 9100 nM. Besides, at Replicase polyprotein 1a, the Ki was 660 nM.

In the case of `CCOC(=O)/C=C/[C@H](C[C@@H]1CCNC1=O)NC(=O)[C@H](CC(C)C)NC(=O)[C@@H](NC(=O)OCc1ccccc1)C(C)OC(C)(C)C` (some centres undefined), the half-maximal inhibitory concentration (IC50) with MRC5 [1] came out at 880 nM. The same compound showed a Ki on Replicase polyprotein 1a of 58 nM.

Consider `CC(OC(C)(C)C)[C@H](NC(=O)OCc1ccccc1)C(=O)N[C@@H](CC1CCCCC1)C(=O)N[C@H](C=O)C[C@@H]1CCNC1=O` (some centres undefined), for which the figures for the remaining at 2 h in data set [2], in data set [16] and in [17] were 71%, 73% and 83%, respectively. Besides, the results for the IC50 in the data set with Vero and in the data set on MRC5 [1] were 600 nM and 140 nM, respectively. The “log10 TCID50” value was determined as 1.3 with MRC5 [3]; 6.4 with SARS-CoV [4]; 2 with SARS-CoV [5]; 6.7 in the data set with SARS-CoV [6]; 6 in the data set on SARS-CoV [8]; 1.3 with MRC5 [10]. Also, the “log10 TCID50” value in the data set with MRC5 [11] is recorded as 6.51; in the data set on SARS-CoV [13], 2; with MRC5 [14] it was 3; in the data set on MRC5 [15], 1.3; with SARS-CoV [20], 5. Moreover, the Ki on Replicase polyprotein 1a worked out at 53 nM; in the data set with Human coronavirus 229E, 68 nM. In addition, the remaining at 0.5 h in [7] was determined as 84%; in data set [9], 70%; in data set [12] it was 81%. The Stability in the data set listed under Mus musculus, in the data set on Plasma [18] and in the data set on Plasma [21] was 100% in each case. Besides, the result in the data set with MRC5 [19] was Active.

In turn, `CCOC(=O)/C=C/[C@H](C[C@@H]1CCNC1=O)NC(=O)[C@H](Cc1ccccc1)NC(=O)[C@@H](NC(=O)OCc1ccccc1)C(C)C` displayed a half-maximal inhibitory concentration (IC50) with MRC5 [1] of 13200 nM. The compound further came in with a Ki at Replicase polyprotein 1a of 2260 nM.
